# Compound activity: PubChem, several laboratories
# Sampled rows, rich in hits. Any-hit rate of the full collection: about 4.6%.
# Hck Nef HTS: human Hck-Nef kinase inhibition. Recombinant Hck-YEEI plus Nef, Z-Lyte FRET kinase assay. inhibition, % at 20 µM. 220,000 compounds, 0.68% hits;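 active means Hck-Nef kinase inhibition above about 50%, limit read from the data; inactive means inhibition below that limit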;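 further: 0% = DMSO with Hck plus Nef and 100% = Hck alone without Nef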
# NCF1 inh: blocks human p47phox regulatory protein of NADPH oxidases. inhibition, % at 24.7 µM. p47phox/p22phox peptide binding, fluorescence polarization, 2 h. 220,000 compounds, 0.53% hits. P14598;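 active means inhibition above about 30%, limit read from the data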;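 further: 0% = p47phox with labelled peptide and 100% = labelled peptide alone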
# Target sequence (P14598 whole entry, looked up): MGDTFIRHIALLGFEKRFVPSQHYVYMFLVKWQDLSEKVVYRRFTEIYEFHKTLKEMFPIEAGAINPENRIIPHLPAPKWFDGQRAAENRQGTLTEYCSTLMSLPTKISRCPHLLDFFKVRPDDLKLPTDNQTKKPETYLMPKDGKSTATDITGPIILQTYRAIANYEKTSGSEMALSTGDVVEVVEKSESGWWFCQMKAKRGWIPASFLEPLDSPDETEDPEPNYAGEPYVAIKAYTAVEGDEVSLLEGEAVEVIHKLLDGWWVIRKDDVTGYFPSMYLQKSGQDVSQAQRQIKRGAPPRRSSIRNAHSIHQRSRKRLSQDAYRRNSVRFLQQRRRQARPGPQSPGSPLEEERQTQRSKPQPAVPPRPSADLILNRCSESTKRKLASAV
# WT yeast gro inh: growth inhibition of WT yeast, mitochondrial fusion screen; AID 1362; 190,000 compounds, 2.1% hits; mitochondrial fusion phenotypic screen, WT strain; inhibition, % at 10 µM; in the data active means inhibition above about 58%; tested in S. cerevisiae
# Calb biofilm kill: mixtures killing C. albicans biofilm. C. albicans biofilm persisters + clotrimazole, fluorescence viability; primary screen in compound mixtures of four per well. inhibition, % at 7.6 µM. 120,000 compounds, 0.02% hits;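 active means inhibition above 30.3% in the primary screen of four-compound pools, then above 30% when the compound was retested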;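 further: compounds exposed to preformed 24 h biofilms for 48 h; 0% = untreated biofilm control and 100% = clotrimazole plus chlorhexidine kill blank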
#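 Test system: C. albicans CAF4-2 wild-type biofilms; buffer or medium: RPMI/MOPS medium, pH 7.0; schedule: 24 h biofilm formation, then 48 h compound exposure, 37 °C; detection: Alamar Blue fluorescence; measure: percent inhibition of biofilm viability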
# RAM inhibit: inhibitors of the yeast RAM network; 190,000 compounds, 1.8% hits; inhibition, % at 50 µM; AID 868; S. cerevisiae dse1pr::URA3 reporter, 5-FOA growth OD615, 2 d; analog-sensitive cbk1-as2 kinase mutant strain;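 active means inhibition above a set limit, 3 SD over mean compound inhibition, cut at about 8.4% in these data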;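 further: 0% = DMSO-only wells with no growth and 100% = 10 µM 1-NA-PP1 full growth; inhibition rescues growth on 5-FOA so higher OD means more RAM inhibition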
# Arbovirus inh: antivirals against arbovirus infection; arbovirus infection cell-based antiviral screen; inhibition, % at 10 µM; 200,000 compounds, 0.37% hits; AID 1251; in the data active means inhibition above about 30%
# * hit, by the source's call; x = no result shown.
SMILES,Hck Nef HTS,NCF1 inh,WT yeast gro inh,Calb biofilm kill,RAM inhibit,Arbovirus inh
Cc1ccccc1/C=C/C(=O)NCC(=O)N1CCC(N(C)C2CCCCC2C)CC1 (stereo not given),-6.0,11.0,2.2,13.6,0.4,-8.7
COc1ccc(Cn2c(C3CC3)nc3ccc(NC(C)=O)cc3c2=O)cc1,2.0,-14.4,23.6,x,10.4*,6.3
CCC/C=C(\CCC)C(NS(=O)(=O)c1ccc(C(F)(F)F)cc1)c1ccccc1 (stereo not given),0.3,-7.4,54.6,16.3,11.3*,-37.1
COc1cc(CC(=O)Nc2cc(S(C)(=O)=O)ccc2Cl)cc(OC)c1OC,26.5,-5.5,0.5,2.7,1.2,4.7
Cc1cc(C)c2oc(C(=O)Nc3ccc(S(=O)(=O)N4CCCC(C)C4)cc3)cc(=O)c2c1 (stereo not given),3.9,-13.0,8.5,7.7,9.2*,-13.2
COc1cc(/C=C2/SC(=S)NC2=O)ccc1OS(=O)(=O)c1ccc(C)cc1,49.5,-57.9,73.4*,9.2,6.4,-8.9
COC(=O)C(CSCc1ccccc1)NC(=O)CSc1nc(N)cc(=O)[nH]1 (stereo not given),2.2,3.1,-3.1,20.1,2.0,-1.8
CN(C)c1ccc(NC(=O)c2sc(SCC(=O)Nc3ccc(Br)cc3)nc2N)cc1,1.0,0.0,18.7,x,8.7*,-1.3
CC(=O)c1cn(C)c(=O)[nH]c1=O,-11.9,-7.5,-20.8,5.9,4.2,8.5
COc1ccc(S(=O)(=O)N2CCC(C(=O)N3CCCCC3)CC2)cc1OC,0.5,-12.1,61.1*,x,-0.7,9.8
CCC(OC(=O)c1cc2sccc2n1C)C(=O)NCc1ccco1 (stereo not given),2.8,-6.3,74.9*,x,1.8,-0.1
Cc1ccc(-n2c(O)c(C=NC3CCS(=O)(=O)C3)c3ccccc3c2=O)c(C)c1 (stereo not given),3.1,-8.6,x,16.1,x,x
O=C(CSc1ccc(F)cc1)Nc1ccccc1Br,14.3,-8.7,11.3,-2.6,11.2*,-8.5
Cc1nc(NC(=O)COC(=O)CCS(=O)(=O)c2ccccc2Cl)c(Cl)cc1Cl,-0.5,-16.9,61.4*,x,1.6,-4.3
CCOC(=O)N1CCN(S(=O)(=O)c2ccc(C)cc2)C1c1ccc(OC)cc1 (stereo not given),-0.4,-6.7,84.8*,x,7.4,13.4
C=CCOc1c(CNc2nccs2)cccc1OCC,8.5,35.8*,-2.7,x,2.7,-2.6
CCOc1nc(-c2ccccc2)ccc1-c1noc(-c2ccco2)n1,9.8,-12.3,15.5,x,4.7,-3.9
OCCNCc1cc(Br)ccc1OCc1ccc(Cl)cc1Cl,1.4,-4.5,58.2*,15.0,2.5,-9.6
Cc1ccc2nsnc2c1S(=O)(=O)NCCc1c(C)[nH]c2ccc(F)cc12,1.1,-312.8,-49.1,x,1.5,-9.1
CCCCn1c(SCC(=O)Nc2cc(C)on2)nc2ccsc2c1=O,-0.1,-7.6,0.4,x,3.6,-2.0
CCN(CC)c1nc(-c2ccccc2)nc2c1sc(=S)n2CC,-1.7,-10.3,4.8,-0.8,9.8*,0.4
CCOC(=O)Cc1ccc2sc(-c3ccccc3)nc2c1,1.5,2.8,63.9*,13.6,0.5,-1.8
O=c1cc(N2CCCCC2)c(-c2ccccc2)nn1Cc1ccccc1Cl,-0.1,-18.7,88.3*,x,3.5,-42.0
Nc1cccc2nc3ccccc3cc12,75.7*,-0.6,40.2,x,2.6,-32.1
CCOc1ccc(NC(=S)N2CCc3cc(OC)c(OC)cc3C2COc2ccc3c(C)cc(=O)oc3c2)cc1 (stereo not given),-1.0,-7.8,-7.4,9.3,9.9*,-11.0
SMILES,Hck Nef HTS,NCF1 inh,WT yeast gro inh,Calb biofilm kill,RAM inhibit,Arbovirus inh
COc1ccc(-c2csc(N)n2)cc1F,22.3,0.0,5.3,14.0,2.2,-1.9
COc1cc(/C=C2\SC(N)=NC2=O)ccc1OCC(=O)Nc1ccc(C)cc1,92.6*,11.3,5.4,14.2,1.7,1.6
Cc1ccccc1C(=O)c1cccn1CC(=O)NCCN1CCN(c2cccc(C)c2C)CC1,-0.2,-4.0,80.4*,x,-0.6,-37.7
Cc1ccc(C(=O)COc2ccccc2N2C(=O)c3ccccc3C2=O)cc1,4.5,-39.0,0.3,7.2,8.8*,-7.2
Cc1ccc2nc(-c3ccc(NC(=O)COC(=O)c4ccco4)cc3)sc2c1,0.9,-20.0,3.7,15.8,3.5,-11.5
O=c1c2ccccc2nc(SCc2ccc([N+](=O)[O-])cc2)n1-c1ccccc1,2.3,-14.6,-2.3,x,5.3,-13.2
